Only some compounds are listed: those with a hit (about 2.6% of all), similar ones and a draw of the others.
ABHD4 inh: ABHD4 inhibitors, primary screen, biochemical, fluorescence polarization, mouse. hit rate 0.54% among 370,000. (Lyso)-N-acylphosphatidylethanolamine lipase (Mus musculus), Q8VD66. inhibition, % at 8.92 µM. purified mABHD4, FP-Rh probe fluorescence polarization;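 active = inhibition exceeding the mean over every tested compound plus 3 SD, cut at about 30% in these data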;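 also: 0% = plate median of compound wells and 100% = S159A mutant with DMSO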
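Test system: mABHD4 protein | Buffer or medium: HEPES pH 7.0 buffer, 150 mM NaCl, 0.01% Pluronic F-127 | Probe or stimulus: FP-Rh fluorescent activity-based probe, added after compound pre-incubation | Timing: Pre-incubation 45 min, probe exposure 60 min, at 25 °C | Technique: Fluorescence polarization, excitation 525 nm, emission 598 nm, BODIPY TMR filters | Repeats: Single well per compound (singlicate)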
PRMT1 FP inh: PRMT1 methyltransferase inhibitors, primary screen, biochemical, fluorescence polarization; recombinant PRMT1, activity-based probe fluorescence polarization; inhibition, % at 2.79 µM; hit rate 1.3% among 370,000; AID 652257, 2013;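 active = inhibition above about 21% made by adding two undisclosed values, limit read from the data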
SIAE inh: human SIAE inhibitors, primary screen, biochemical, fluorescence polarization, FP-Rh probe, 1536-well HTS; Sialate O-acetylesterase (Homo sapiens), Q9HAT2; SIAE FP-Rh probe binding; inhibition, % at 9.66 µM; hit rate 0.69% among 370,000; AID 1053197, 2014;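 active = inhibition above a cutoff: mean of compounds within the control limits plus 3 SD of those, cut at about 17% in these data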;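 also: 0% = plate median of compound wells and 100% = probe without SIAE protein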
Target sequence (Q9HAT2 whole entry, looked up): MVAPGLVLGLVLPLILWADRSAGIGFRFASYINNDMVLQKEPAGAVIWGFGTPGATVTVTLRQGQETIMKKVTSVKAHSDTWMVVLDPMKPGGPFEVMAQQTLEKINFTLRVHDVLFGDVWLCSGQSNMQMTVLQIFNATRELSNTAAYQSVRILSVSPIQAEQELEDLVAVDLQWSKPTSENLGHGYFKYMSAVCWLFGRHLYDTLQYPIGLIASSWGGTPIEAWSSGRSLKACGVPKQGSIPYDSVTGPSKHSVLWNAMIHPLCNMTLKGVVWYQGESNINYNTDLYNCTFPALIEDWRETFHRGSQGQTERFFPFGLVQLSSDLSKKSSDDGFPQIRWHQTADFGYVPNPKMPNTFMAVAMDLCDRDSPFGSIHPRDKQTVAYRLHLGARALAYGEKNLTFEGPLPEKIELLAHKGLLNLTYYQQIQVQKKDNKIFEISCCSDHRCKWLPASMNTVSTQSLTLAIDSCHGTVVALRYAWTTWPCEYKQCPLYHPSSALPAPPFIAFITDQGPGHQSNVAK
TCR-CD3 inh: inhibitors of human TCR-CD3 interaction, primary screen, biochemical, fluorescence, TAMRA-labeled TCR probe. inhibition, % at 9.4 µM. hit rate 0.37% among 360,000. T-cell receptor (TCR). AID 651800, 2012; in the data active = inhibition above about 19%;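 also: recombinant mutant TCR 2C K166C tagged with TAMRA read by polarization; 0% = receptor in buffer alone and 100% = receptor with positive control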
HTRA1 inh: HTRA1 serine protease inhibitors, primary screen, biochemical, fluorescence polarization, HTS; Q92743; hit rate 0.5% among 340,000; inhibition, % at 5.96 µM; AID 504803, 2011; recombinant HTRA1, FP-rhodamine activity-based probe; in the data active = inhibition above about 36%;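 also: 0% = enzyme with DMSO and 100% = wells lacking enzyme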
HTRA1 inh conf: HTRA1 protease inhibitors, retest, confirmation, biochemical, fluorescence polarization; shares compounds with HTRA1 inh; recombinant HTRA1, FP-rhodamine activity-based probe; hit rate 66% among 1,600; inhibition, % at 5.96 µM;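 active = mean inhibition over three repeats above a set limit taken from the earlier primary screen, cut at about 37% in these data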;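 also: 0% = HTRA1 with DMSO and 100% = wells lacking HTRA1; inhibitors block probe binding so polarization drops and inhibition rises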
The depositor's hits bear a star; · = no result shown.

SMILES	ABHD4 inh	PRMT1 FP inh	SIAE inh	TCR-CD3 inh	HTRA1 inh	HTRA1 inh conf
CCN(CC)c1ccc(N)cc1	·	·	·	·	44.4*	65.7*
O=C(O)c1ccc(NS(=O)(=O)c2cccc(C(=O)Nc3ccc(Br)cc3)c2)cc1	-18.7	1.4	-7.8	0.7	-0.7	·
COc1ccc(NC(=O)CSc2nnc(-c3ccccc3C)n2N)cc1OC	0.3	1.4	3.3	-4.0	2.5	·
CCCCCCn1ccc(=N)cc1	-2.6	1.8	8.2	2.7	-1.8	·
CC(C)(C)c1cc(C(=O)N/N=C/c2ccccc2O)n(-c2ccccc2)n1	-0.8	5.0	-4.5	-0.9	36.9*	51.4*
COCCn1c(C)cc(/C=N/NC(=O)c2cc3ccccc3cc2O)c1C	·	·	·	·	43.6*	20.7
CCC[C@H]1[C@@H](OC(=O)NCc2ccc(OC)cc2)CC[C@@]23CCCN2C(=O)CCC[C@@H]13	-3.6	-8.0	7.4	·	·	·
CC(=O)N1CCc2cc(S(=O)(=O)NCCC(=O)N(C)C3CCCCC3)ccc21	-3.4	-0.8	5.4	·	·	·
CC[n+]1ccc(C)c2cc(SC(F)(F)F)ccc21	·	·	·	·	36.4*	24.0
C=CCN1C(=O)[C@@H](CC(=O)NCCCC)[C@]2(C(=O)OC)CCCCC=C12	-1.9	-0.2	3.0	·	·	·
CC(C)C(=O)OCCCN1CCC2(CCC(c3ccccc3)CC2)C1=O (stereo not given)	1.4	-0.6	1.3	·	·	·
CCCCC(=O)NC(c1ccc(C(C)C)cc1)c1ccc2cccnc2c1O (stereo not given)	13.3	-1.8	8.7	-1.8	55.6*	53.3*
CCOC(=O)N1CCN(S(=O)(=O)c2ccc(C(=O)NNc3nc4c(C)cccc4s3)cc2)CC1	23.0	9.3	10.7	4.6	47.6*	168.4*
O=C(NC1CCCCN(Cc2ccc(OC(F)(F)F)cc2)C1=O)c1cccc(C(F)(F)F)c1 (stereo not given)	-1.3	2.1	-1.6	·	·	·
Oc1ccc(/C=N/Nc2ccc(C(F)(F)F)cn2)cc1	-7.1	0.3	6.2	-13.5	4.5	·
Nc1ccc2c(c1)C(=O)C(=O)c1ccccc1-2	25.0	6.8	4.6	-3.9	42.0*	33.6
COC(=O)C1CN(Cc2cn(Cc3ccc(Cl)cc3)nn2)CCS(=O)(=O)N1Cc1ccc(F)cc1 (stereo not given)	-4.3	-0.9	0.1	·	·	·
COC(=O)C1CN(Cc2ccc(OC)cc2)CCS(=O)(=O)N1Cc1ccccc1 (stereo not given)	5.6	0.5	-2.9	·	·	·
CCC(=O)NC(c1ccc(OC)cc1)c1cc(Cl)c2cccnc2c1O (stereo not given)	8.5	-2.7	14.8	2.0	59.3*	72.5*
CC(=NNc1nc2ccccc2s1)c1ccncn1	16.6	-0.5	5.4	7.3	48.1*	34.2
C(=N\Nc1nc2ccccc2[nH]1)/c1cccc2cccnc12	24.1	14.8	13.6	-5.3	49.1*	54.5*
CCOC(=O)N1CCN(C(=O)c2oc3ccc(S(=O)(=O)N4CCCCC4)cc3c2C)CC1	-2.3	-3.1	0.8	4.3	4.4	·
CN(C(=O)C(C)(C)C)[C@H]1C[C@H]2c3[nH]c4ccccc4c3CCN2C(=O)[C@H]1CO	2.1	0.9	1.9	2.5	8.9	·
Cc1ccc(S(=O)(=O)/N=C2\C=C(Nc3ccc(O)cc3)C(=O)c3ccccc32)cc1	·	·	·	·	87.8*	77.5*
CCCCC(=O)NC(c1ccc(Cl)cc1Cl)c1ccc2cccnc2c1O (stereo not given)	11.2	-2.1	3.6	-1.2	47.8*	76.2*
SMILES	ABHD4 inh	PRMT1 FP inh	SIAE inh	TCR-CD3 inh	HTRA1 inh	HTRA1 inh conf
Cn1c(SCC(=O)Nc2ccccc2-c2ccccc2)nnc1-c1cnccn1	-2.4	-6.8	5.2	·	·	·
CCCC1Nc2ccc(C(=O)O)cc2C2C=CCC12 (stereo not given)	·	·	·	·	38.9*	38.5*
O=c1nc2sc3ccccc3n2c(=O)n1-c1cccc(Cl)c1	·	·	·	·	-6.0	·
O=C1CC(/C=C/c2ccco2)=Nc2ccccc2N1	·	·	·	·	43.5*	-1.4
O=C(NC(c1ccc(Cl)cc1)c1cc(Cl)c2cccnc2c1O)c1cccnc1 (stereo not given)	0.1	1.5	1.2	-5.1	59.7*	52.1*
CCC(=O)NC(c1ccccc1OC)c1ccc2cccnc2c1O (stereo not given)	·	·	·	·	40.9*	43.4*
NNC(=O)c1oc2nc(-c3ccccc3)cc(-c3ccccc3)c2c1N	16.0	-2.4	6.7	15.3	47.4*	12.8
CC(C)(C)c1ccc(OCc2ccc(C(=O)N/N=C/c3ccc(O)c(O)c3)cc2)cc1	24.9	-3.4	13.5	2.5	45.3*	81.5*
Brc1ccc(C=Nc2ccc(Nc3ccccc3)cc2)s1	·	·	·	·	72.6*	94.3*
N=C1CCC(=N)c2c1c(O)c1ccccc1c2O	·	·	·	·	88.3*	110.0*
CC(=O)N(Cc1ccccc1)Cc1nc2sc(C)c(C)c2c(=O)[nH]1	2.5	-5.0	9.3	8.8	-6.3	·
COc1cccc2c(N/N=C/c3ccc(O)c(O)c3)cc(C)nc12	14.6	3.2	-3.5	5.0	47.1*	76.7*
CC(C)C[C@H](NC(C)(C)C(=O)NC1CCCCC1)C(=O)NCC(c1ccccc1)c1ccccc1	-1.1	-2.5	2.6	·	·	·
CCc1ccc(Oc2c(Cl)cnn(-c3ccc(C)cc3)c2=O)cc1	21.8	2.6	-2.6	·	·	·
Cc1cc(C)c2nc(NNC(=O)c3ccc(S(=O)(=O)N4CCCCC4)cc3)sc2c1	15.1	0.7	9.9	-3.3	48.7*	24.0
CCCCN1CCS(=O)(=O)N(Cc2ccc(Cl)cc2)C(C(=O)OC)C1 (stereo not given)	3.2	2.3	-2.2	·	·	·
Cc1ccc(C(c2cc(Cl)c3cccnc3c2O)N2CCN(C)CC2)cc1 (stereo not given)	·	·	·	·	57.0*	69.6*
COc1ccc2[nH]cc(C(C)c3c[nH]c4ccccc34)c2c1 (stereo not given)	0.4	1.3	9.3	·	·	·
CC1CC(C)CN(C(=O)c2ccc3c(c2NCCO)C(=O)c2ccccc2C3=O)C1 (stereo not given)	26.8	0.6	1.1	-26.5	41.1*	52.6*
O=Nc1c(O)ccc2cc(S(=O)(=O)O)ccc12	·	·	·	·	0.8	·

From PubChem
